For 28 compounds, Activity, IC50 and Ratio IC50 results are on record in ChEMBL document CHEMBL2406998, “Discovery of benzamide analogs as negative allosteric modulators of human neuronal nicotinic receptors: pharmacophore modeling and structure-activity relationship studies” (Bioorg Med Chem, 2013).

The structures appear in SMILES notation. Activity calls are given as the source filed them. The rule behind the calls is not given here.

The target in assay [1] is T1, Neuronal acetylcholine receptor; alpha4/beta2 (Homo sapiens, UniProt P17787+P43681). The experiment in a line: Agonist activity at human alpha4beta2 nAChR. Format: protein-complex assay. The essentials:
(§1)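 HEK tsA201 cells stably expressing the human receptor subtype, plated 24 h ahead at 37 °C, 5% CO2 in supplemented DMEM to a ~100% confluent monolayer. Washed with HEPES-buffered Krebs, loaded 1 h at room temperature with 50% Calcium 5 NW dye. Compounds as HCl salts from 0.01 M DMSO stocks, six concentrations 0.1–100 µM in HBK. Intracellular calcium fluorescence read every 1.5 s (ex 485/em 525 nm).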

For assay [2], the target named is T2, Neuronal acetylcholine receptor; alpha3/beta4 (Homo sapiens, UniProt P30926+P32297). The experiment in a line: Agonist activity at human alpha3beta4 nAChR. Format: protein-complex assay. The gist of the method:
as §1

The target in assay [3] is T2, Neuronal acetylcholine receptor; alpha3/beta4. The experiment in a line: Antagonist activity at human alpha3beta4 nAChR expressed in HEK-tsA201 cells assessed as inhibition of epibatidine-induced intracellular calcium level by fluorescence plate reader analysis. Format: cell-based. The gist of the method:
(§2)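 Stably transfected HEK tsA201 cells were plated 24 h ahead and grown at 37 °C, 5% CO2 in supplemented DMEM to a ~100% confluent monolayer. They were washed with HEPES-buffered Krebs, then loaded with 50% Calcium 5 NW dye for 1 h at room temperature. Compounds (HCl salts, six concentrations 0.1–100 µM, DMSO <1%) were tested against 1 µM epibatidine. Fluorescence was read at ex 485/em 525 nm every 1.5 s.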
On the technique in general: A change in cytosolic calcium serves as a functional read-out for many receptors and channels.

In assay [4] the target is T1, Neuronal acetylcholine receptor; alpha4/beta2. The experiment in a line: Antagonist activity at human alpha4beta2 nAChR expressed in HEK-tsA201 cells assessed as inhibition of epibatidine-induced intracellular calcium level by fluorescence plate reader analysis. Format: cell-based. The gist of the method:
as §2

The species entered for the next assay is Homo sapiens. The experiment in a line: Selectivity ratio of IC50 for human alpha3beta4 nAChR to IC50 for human alpha4beta2 nAChR.
The target of assay [5] is T1, Neuronal acetylcholine receptor; alpha4/beta2. The experiment in a line: Non-competitive antagonist activity at human alpha4beta2 nAChR expressed in HEK-tsA201 cells assessed as intracellular calcium level at 0.1 to 100 uM by fluorescence plate reader analysis in presence of epibatidine. Format: cell-based. The gist of the method:
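Epibatidine concentration-response curves were run with and without test compound on hα4β2-expressing HEK tsA201 cells. The read-out was the calcium accumulation assay: cells loaded with Calcium 5 NW dye for 1 h at room temperature in HEPES-buffered Krebs, fluorescence read at ex 485/em 525 nm every 1.5 s. Compound dilutions of 0.1–100 µM were made from DMSO stocks, with DMSO below 1%.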

T2 sequence (P30926 whole entry): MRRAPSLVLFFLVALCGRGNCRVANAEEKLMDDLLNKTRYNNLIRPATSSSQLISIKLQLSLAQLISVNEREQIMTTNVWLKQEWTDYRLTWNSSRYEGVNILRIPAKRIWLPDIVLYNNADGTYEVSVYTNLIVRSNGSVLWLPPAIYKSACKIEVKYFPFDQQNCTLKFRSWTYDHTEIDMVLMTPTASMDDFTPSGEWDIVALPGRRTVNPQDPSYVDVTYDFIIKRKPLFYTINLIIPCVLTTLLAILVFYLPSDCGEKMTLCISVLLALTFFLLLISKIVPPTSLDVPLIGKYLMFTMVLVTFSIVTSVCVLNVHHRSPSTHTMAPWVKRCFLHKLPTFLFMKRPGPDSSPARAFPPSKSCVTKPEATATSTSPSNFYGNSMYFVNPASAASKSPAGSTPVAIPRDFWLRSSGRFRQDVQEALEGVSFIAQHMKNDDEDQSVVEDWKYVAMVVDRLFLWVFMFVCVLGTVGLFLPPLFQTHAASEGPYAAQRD
T2 sequence (P32297 whole entry): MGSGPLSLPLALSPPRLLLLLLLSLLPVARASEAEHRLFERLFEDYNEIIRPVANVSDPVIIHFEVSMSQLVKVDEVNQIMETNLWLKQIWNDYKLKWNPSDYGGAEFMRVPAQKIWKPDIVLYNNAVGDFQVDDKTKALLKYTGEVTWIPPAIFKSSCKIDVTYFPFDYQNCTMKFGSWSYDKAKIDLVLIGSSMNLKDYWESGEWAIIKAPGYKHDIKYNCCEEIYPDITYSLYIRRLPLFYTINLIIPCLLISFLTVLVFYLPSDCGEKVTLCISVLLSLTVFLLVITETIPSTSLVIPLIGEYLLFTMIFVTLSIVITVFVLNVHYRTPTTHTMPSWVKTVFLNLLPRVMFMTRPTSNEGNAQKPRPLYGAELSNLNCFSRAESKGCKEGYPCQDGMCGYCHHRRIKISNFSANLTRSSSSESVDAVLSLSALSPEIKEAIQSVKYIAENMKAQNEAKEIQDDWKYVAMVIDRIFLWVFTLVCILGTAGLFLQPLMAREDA
T1 sequence (P17787 whole entry): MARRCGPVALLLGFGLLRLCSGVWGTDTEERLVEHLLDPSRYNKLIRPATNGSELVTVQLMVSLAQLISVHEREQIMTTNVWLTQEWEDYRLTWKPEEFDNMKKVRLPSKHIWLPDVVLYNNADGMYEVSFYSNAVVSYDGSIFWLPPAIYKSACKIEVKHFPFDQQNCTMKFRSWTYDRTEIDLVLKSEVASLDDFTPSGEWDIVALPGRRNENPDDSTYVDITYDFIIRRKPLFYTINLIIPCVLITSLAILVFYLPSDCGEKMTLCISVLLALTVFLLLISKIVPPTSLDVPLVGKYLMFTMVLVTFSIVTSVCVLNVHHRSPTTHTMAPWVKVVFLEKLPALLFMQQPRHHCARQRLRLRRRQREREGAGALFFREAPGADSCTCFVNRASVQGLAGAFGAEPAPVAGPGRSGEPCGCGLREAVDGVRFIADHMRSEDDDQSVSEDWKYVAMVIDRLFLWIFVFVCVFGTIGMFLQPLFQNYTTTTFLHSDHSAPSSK
T1 sequence (P43681 whole entry): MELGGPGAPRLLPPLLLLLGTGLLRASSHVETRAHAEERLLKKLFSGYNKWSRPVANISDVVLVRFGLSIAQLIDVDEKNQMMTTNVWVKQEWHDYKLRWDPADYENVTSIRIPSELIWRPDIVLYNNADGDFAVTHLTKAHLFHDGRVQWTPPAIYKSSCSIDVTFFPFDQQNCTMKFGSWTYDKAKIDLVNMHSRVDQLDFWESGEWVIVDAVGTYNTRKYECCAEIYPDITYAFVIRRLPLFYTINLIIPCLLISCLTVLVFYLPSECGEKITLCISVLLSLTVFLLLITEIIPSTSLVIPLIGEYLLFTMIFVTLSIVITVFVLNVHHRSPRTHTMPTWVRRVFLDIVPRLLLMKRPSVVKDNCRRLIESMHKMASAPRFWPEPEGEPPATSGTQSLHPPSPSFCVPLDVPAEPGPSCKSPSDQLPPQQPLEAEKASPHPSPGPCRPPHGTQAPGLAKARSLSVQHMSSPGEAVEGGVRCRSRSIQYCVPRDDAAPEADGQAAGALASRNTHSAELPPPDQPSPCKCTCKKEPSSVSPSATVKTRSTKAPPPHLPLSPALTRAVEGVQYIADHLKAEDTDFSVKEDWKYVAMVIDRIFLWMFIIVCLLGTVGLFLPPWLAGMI

For `CCCOc1ccc(C(=O)Nc2cccc(CC)n2)cc1`, the outcome in assay [1] and in assay [2] was inactive.
For `C=CCOc1ccc(C(=O)Nc2cccc(NCCC)n2)cc1`, the result in assay [1] and in assay [2] was inactive.
In the case of `C=CCOc1ccc(C(=O)Nc2cccc(CC)n2)cc1`, the result in assay [1] and in assay [2] was inactive.
`C=CCOc1ccc(C(=O)Nc2ccccn2)cc1`: the result in assay [1] and in assay [2] was inactive.
With `CCCOc1ccc(C(=O)Nc2cccc(Nc3ccc(F)cc3)n2)cc1`, the result in assay [1] and in assay [2] was inactive.
Consider `C=CCOc1ccc(C(=O)Nc2cccc(NCCCC)n2)cc1`, for which the result in assay [1] and in assay [2] was inactive.
The IC50 is the concentration that inhibits the measured activity by half. `COc1cc2c3cc1Oc1cc(ccc1O)C[C@@H]1c4c(cc(OC)c(O)c4Oc4ccc(cc4)C[C@@H]3N(C)CC2)CC[N+]1(C)C`: the IC50 in assay [3] amounted to 6.8 µM; in assay [4], 9.2 µM.
Consider `C=CCOc1ccc(C(=O)Nc2cccc(Br)n2)cc1`, for which the result in assay [1] and in assay [2] was inactive.
On to `C#CCOc1ccc(C(=O)Nc2cccc(C)n2)cc1`, for which the outcome in assay [1] and in assay [2] was inactive. In addition, the Ratio IC50 in the assay listed under Homo sapiens was found to be 1.1. For the same compound, the figures for the IC50 in assay [3] and in assay [4] were 21.7 µM and 19.4 µM, respectively.
For the compound `CCCOc1ccc(C(=O)Nc2cccc(Nc3ccc(Cl)cc3)n2)cc1`, the result in assay [1] and in assay [2] was inactive.
Take `CCCOc1ccc(C(=O)Nc2cccc(Nc3ccccc3)n2)cc1`: the result in assay [1] and in assay [2] was inactive.
With `CCCOc1ccc(C(=O)Nc2cnccn2)cc1`, the outcome in assay [1] and in assay [2] was inactive. In addition, in assay [4], the IC50 is 23.2 µM.
For the compound `CCCOc1ccc(C(=O)Nc2cccc(NCc3ccccc3)n2)cc1`, the outcome in assay [1] and in assay [2] was inactive.
Turning to `CCCOc1ccc(C(=O)Nc2cccc(Nc3ccccc3F)n2)cc1`, the outcome in assay [1] and in assay [2] was inactive.
On to `CCCCCCNc1cccc(NC(=O)c2ccc(OCCC)cc2)n1`, for which the result in assay [1] and in assay [2] was inactive.
For the compound `CCCNc1cccc(NC(=O)c2ccc(OCCC)cc2)n1`, the result in assay [1] and in assay [2] was inactive.
As for `CCCOc1ccc(C(=O)Nc2cccc(Nc3ccc(OC)cc3)n2)cc1`, the outcome in assay [1] and in assay [2] was inactive.
With `CNC1(C)C2CCC(C2)C1(C)C` (stereo not drawn) [MECAMYLAMINE], the IC50 in assay [4] turned out to be 0.6 µM.
`C=CCOc1ccc(C(=O)Nc2cccc(C)n2)cc1`: the outcome in assay [5] was Active. For the same compound, the outcome in assay [1] and in assay [2] was inactive.
Consider `CCOc1ccc(C(=O)Nc2cc(C)cc(C)n2)cc1`, for which the result in assay [1] and in assay [2] was inactive. In the assay filed under Homo sapiens, the Ratio IC50 came out at 1. For the same compound, the IC50 amounted to 17.4 µM in assay [3] and 17.1 µM in assay [4].
Regarding `CCCCCNc1cccc(NC(=O)c2ccc(OCCC)cc2)n1`, the outcome in assay [1] and in assay [2] was inactive.
As for `C=CCOc1ccc(C(=O)Nc2cccc(Cl)n2)cc1`, the outcome in assay [1] was inactive.
`CCCCNc1cccc(NC(=O)c2ccc(OCCC)cc2)n1`: the outcome in assay [1] and in assay [2] was inactive.
With `CCCOc1ccc(C(=O)Nc2cccc(N3CCCCC3)n2)cc1`, the result in assay [1] and in assay [2] was inactive.
In the case of `CCCOc1ccc(C(=O)Nc2cccc(Cl)n2)cc1`, the result in assay [1] was inactive.
With `C=C(C)COc1ccc(C(=O)Nc2cccc(C)n2)cc1`, the outcome in assay [1] and in assay [2] was inactive. Also, the Ratio IC50 in the assay filed under Homo sapiens came out at 1.3. For the same compound, the IC50 in assay [3] turned out to be 24.7 µM; in assay [4] it was 19.6 µM.
For the compound `CCCOc1ccc(C(=O)Nc2cccc(Br)n2)cc1`, the result in assay [1] was inactive.
For `CCCOc1ccc(C(=O)Nc2cccc(Nc3cccc(F)c3)n2)cc1`, the result in assay [1] and in assay [2] was inactive.
